Data on 6 molecules can be found in ChEMBL document CHEMBL1125657 (J Med Chem, 1991).

As a reminder, the Ki is the equilibrium dissociation constant of an inhibitor or competing ligand from its target. The ED50 is the midpoint of the dose-response relation. Low readings indicate greater potency, high ones weaker potency.

Experiment [1] concerns the target T1, Kappa-type opioid receptor (Cavia porcellus, UniProt P41144). Briefly: (§1) Binding affinity of compound was measured against Opioid receptor kappa 1 on electrically stimulated guinea pig ileal longitudinal muscle myenteric plexus (GPI) at 100 nM preparation using U-50,488H as agonist. The method, boiled down: (§2)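 Electrically stimulated guinea pig ileal longitudinal muscle was used for μ agonists (M, DAMGO) and κ agonists (EK, U50488H). Mouse vas deferens was used for δ agonists (DADLE, DPDPE). Antagonist at 100 nM unless specified, preincubated 15 min. Agonist concentration-response curves were run without and then with antagonist in the same tissue, giving IC50s. Ke = [antagonist]/(IC50 ratio − 1).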

Experiment [2] relates to Mus musculus. Briefly: Compound was tested for antagonism of the antinociceptive effect of U-50, 488H opioid agonist, sc in mice in an acetic acid writhing assay in a control group. The format is functional. The method, boiled down: (§3)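 Mouse acetic acid writhing assay. Antagonist was given icv at 100 nmol in 5 μL saline, timed so its 60-min peak effect fell at the centre of the observation period. Agonists (M, EK, U50488H) were given sc at four dose levels to control and treated mice. ED50 ratio = treated ED50 / control ED50.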

Experiment [3] deals with Mu-type opioid receptor (Homo sapiens) (UniProt P35372). Nature of the experiment: Compound was tested for antagonist activity against mu opioid receptor on electrically stimulated guinea pig ileal longitudinal muscle myenteric plexus (GPI) at 100 nM using DAMGO as agonist ligand. The format is functional. A digest of the protocol: as §2
Chain of Mu-type opioid receptor (Homo sapiens) (P35372 whole entry): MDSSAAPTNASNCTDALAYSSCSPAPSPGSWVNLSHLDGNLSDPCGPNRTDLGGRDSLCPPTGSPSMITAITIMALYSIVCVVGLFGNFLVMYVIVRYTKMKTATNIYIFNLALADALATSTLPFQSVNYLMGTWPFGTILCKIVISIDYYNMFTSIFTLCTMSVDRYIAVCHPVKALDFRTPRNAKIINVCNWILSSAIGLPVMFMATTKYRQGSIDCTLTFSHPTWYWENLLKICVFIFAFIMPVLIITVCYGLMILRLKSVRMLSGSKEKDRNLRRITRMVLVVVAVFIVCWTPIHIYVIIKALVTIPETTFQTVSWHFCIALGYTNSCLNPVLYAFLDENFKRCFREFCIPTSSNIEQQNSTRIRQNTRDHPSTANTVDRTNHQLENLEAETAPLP
Experiment [4] deals with T2, Mu-type opioid receptor (Cavia porcellus, UniProt P97266). Nature of the experiment: (§4) Binding affinity of compound was measured against Opioid receptor mu 1 on electrically stimulated guinea pig ileal longitudinal muscle myenteric plexus (GPI)at 100 nM preparation using DAMGO as agonist. The method, boiled down:
as §2

Experiment [5] concerns the target Delta-type opioid receptor (Mus musculus) (UniProt P32300). Nature of the experiment: Binding affinity of compound was measured against Opioid receptor delta 1 in mouse vas deferens (MVD) smooth muscle preparation at 100 nM using DADLE as standard agonist. A digest of the protocol:
as §2

The test system of experiment [6] is Mus musculus. Nature of the experiment: Compound was tested for antagonism of the antinociceptive effect of M opioid agonist, sc in mice in an acetic acid writhing assay in a treated group(icv with 100 nmol of 2.HCl in 5 microL of saline). In kind it is functional. The method, boiled down: as §3
Experiment [7] has as its target Mu-type opioid receptor (Homo sapiens) (UniProt P35372). Briefly: Compound was tested for antagonist activity against mu opioid receptor on electrically stimulated guinea pig ileal longitudinal muscle myenteric plexus (GPI) at 100 nM using M as agonist ligand. IC50. In kind it is functional. A digest of the protocol:
as §2

The target of experiment [8] is Delta-type opioid receptor (Mus musculus) (UniProt P32300). Briefly: Binding affinity of compound was measured against Opioid receptor delta 1 in mouse vas deferens (MVD) smooth muscle preparation at 100 nM using DPDPE as standard agonist. The method, boiled down:
as §2

Experiment [9] has as its system Mus musculus. Briefly: compound was tested for antagonism of the antinociceptive effect of EK opioid agonist, sc in mice in an acetic acid writhing assay in a treated group(icv with 100 nmol of 2.HCl in 5 microL of saline). In kind it is functional. The method, boiled down: as §3
Experiment [10] addresses Mu-type opioid receptor (Cavia porcellus) (UniProt P97266). Briefly: Maximal inhibition of compound was measured on guinea pig ileal longitudinal muscle (GPI) preparation at 1 uM concentration. The format is functional, tissue-based. The following applies: Muscle tissue. A digest of the protocol: (§5)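 Agonist activity at 1 μM on electrically stimulated guinea pig ileum and mouse vas deferens preparations. Maximal inhibition or stimulation was recorded, averaged over three determinations.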

For experiment [11] the target is unchanged. The description is as §4. A digest of the protocol: as §2
Experiment [12] deals with Kappa-type opioid receptor (Cavia porcellus) (UniProt P41144). The description is as §1. The method, boiled down:
as §2

For experiment [13], the system named is Kappa-type opioid receptor. Nature of the experiment: Compound was tested for antagonist activity against kappa opioid receptor on electrically stimulated guinea pig ileal longitudinal muscle myenteric plexus (GPI) at 100 nM using EK as agonist ligand. The format is functional. A digest of the protocol: as §2
The nature of experiment [14]: Compound was tested for antagonist activity against Opioid receptor delta 1 in mouse vas deferens (MVD) smooth muscle preparation at 100 nM using DADLE as agonist. In kind it is functional. A digest of the protocol:
as §2

The target of experiment [15] is Delta-type opioid receptor (Mus musculus) (UniProt P32300). Nature of the experiment: Maximal inhibition of compound was measured on Mouse vas deferens(MVD) preparation. In kind it is functional. A digest of the protocol:
as §5

Experiment [16] concerns the target Mu-type opioid receptor (Cavia porcellus) (UniProt P97266). Briefly: Binding affinity of compound was measured against Opioid receptor mu 1 on electrically stimulated guinea pig ileal longitudinal muscle myenteric plexus (GPI)at 100 nM preparation using M as agonist. A digest of the protocol: as §2
Experiment [17] relates to Mus musculus. Briefly: Compound was tested for antagonism of the antinociceptive effect of M opioid agonist, sc in mice in an acetic acid writhing assay in a control group. In kind it is functional. The method, boiled down:
as §3

Experiment [18] concerns Mus musculus. Nature of the experiment: Compound was tested for antagonism of the antinociceptive effect of U-50, 488H opioid agonist, sc in mice in an acetic acid writhing assay in a treated group(icv with 100 nmol of 2.HCl in 5 microL of saline). The format is functional. The method, boiled down:
as §3
(In general: In writhing tests, fewer writhes than in controls are read as antinociception.)

For experiment [19], the target named is Kappa-type opioid receptor (Cavia porcellus) (UniProt P41144). Nature of the experiment: Binding affinity of compound was measured against Opioid receptor kappa 1 on electrically stimulated guinea pig ileal longitudinal muscle myenteric plexus (GPI) at 100 nM preparation using EK as agonist. A digest of the protocol: as §2
Chain of Kappa-type opioid receptor (Cavia porcellus) (P41144 whole entry): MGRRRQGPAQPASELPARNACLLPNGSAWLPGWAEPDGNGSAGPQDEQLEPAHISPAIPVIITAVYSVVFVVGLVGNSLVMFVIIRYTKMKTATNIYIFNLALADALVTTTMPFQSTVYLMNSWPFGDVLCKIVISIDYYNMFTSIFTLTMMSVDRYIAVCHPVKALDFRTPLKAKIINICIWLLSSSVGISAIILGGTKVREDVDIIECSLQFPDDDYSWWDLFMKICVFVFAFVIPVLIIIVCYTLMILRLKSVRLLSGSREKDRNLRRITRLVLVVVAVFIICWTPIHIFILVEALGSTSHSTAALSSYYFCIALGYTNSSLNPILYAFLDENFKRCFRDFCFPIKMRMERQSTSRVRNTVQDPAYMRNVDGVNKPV
Experiment [20] addresses Kappa-type opioid receptor (Homo sapiens) (UniProt P41145). Nature of the experiment: Compound was tested for antagonist activity against kappa opioid receptor on electrically stimulated guinea pig ileal longitudinal muscle myenteric plexus (GPI) at 100 nM using U-50,488H as agonist ligand. The format is functional. The method, boiled down:
as §2

Experiment [21] concerns Mus musculus. Briefly: Compound was tested for antagonism of the antinociceptive effect of EK opioid agonist, sc in mice in an acetic acid writhing assay in a control group. The format is functional. A digest of the protocol: as §3
Experiment [22] addresses Mu-type opioid receptor (Homo sapiens) (UniProt P35372). Briefly: Compound was tested for antagonist activity against mu opioid receptor on electrically stimulated guinea pig ileal longitudinal muscle myenteric plexus (GPI) at 100 nM using M as agonist ligand. In kind it is functional. A digest of the protocol: as §2
Experiment [23] deals with T2, Mu-type opioid receptor. Briefly: Binding affinity against Opioid receptor mu 1 was measured in the guinea pig brain membranes using [3H]DAMGO as radioligand. The format is cell membranes, Membrane. A digest of the protocol:
(§6)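 Guinea pig brain membranes, using a modified version of a published method. μ sites were labelled with [³H]DAMGO. κ sites were labelled with [³H]EK plus 1 μM unlabeled DAMGO. δ sites were labelled with [³H]DADLE plus 1 μM unlabeled DAMGO. Ki values were derived by displacement.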

In experiment [24] the target is T1, Kappa-type opioid receptor. Nature of the experiment: Binding affinity against Opioid receptor kappa 1 was measured in the guinea pig brain membranes using [3H]EK in the presence of 1 uM unlabeled DAMGO as radioligand. The format is cell membranes, Membrane. A digest of the protocol:
as §6

For experiment [25], the target named is Opioid receptors; mu & kappa (Homo sapiens) (UniProt P41145+P35372). Nature of the experiment: Ki ratio measured as the ke values of mu receptor/kappa receptor from guinea pig brain membranes.
Chain of Opioid receptors; mu & kappa (Homo sapiens) (P35372 whole entry, looked up): as the sequence (P35372 whole entry) above
Chain of Opioid receptors; mu & kappa (Homo sapiens) (P41145 whole entry, looked up): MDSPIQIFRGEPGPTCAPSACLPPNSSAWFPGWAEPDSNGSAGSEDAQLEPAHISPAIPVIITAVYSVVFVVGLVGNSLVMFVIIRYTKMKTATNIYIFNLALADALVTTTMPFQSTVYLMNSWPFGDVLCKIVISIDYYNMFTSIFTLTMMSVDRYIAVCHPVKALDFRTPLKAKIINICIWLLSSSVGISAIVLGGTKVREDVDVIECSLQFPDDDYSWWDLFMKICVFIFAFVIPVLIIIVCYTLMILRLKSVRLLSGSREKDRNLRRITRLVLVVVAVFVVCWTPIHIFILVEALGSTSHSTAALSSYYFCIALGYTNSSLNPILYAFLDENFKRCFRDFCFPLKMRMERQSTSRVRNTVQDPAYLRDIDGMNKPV

T1 sequence (P41144 whole entry): as the sequence (P41144 whole entry) above
T2 sequence (P97266 whole entry): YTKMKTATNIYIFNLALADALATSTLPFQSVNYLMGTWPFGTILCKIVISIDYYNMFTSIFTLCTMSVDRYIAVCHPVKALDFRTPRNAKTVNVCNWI
Chain of Mu-type opioid receptor (Cavia porcellus) (P97266 whole entry): as above
Chain of Delta-type opioid receptor (Mus musculus) (P32300 whole entry): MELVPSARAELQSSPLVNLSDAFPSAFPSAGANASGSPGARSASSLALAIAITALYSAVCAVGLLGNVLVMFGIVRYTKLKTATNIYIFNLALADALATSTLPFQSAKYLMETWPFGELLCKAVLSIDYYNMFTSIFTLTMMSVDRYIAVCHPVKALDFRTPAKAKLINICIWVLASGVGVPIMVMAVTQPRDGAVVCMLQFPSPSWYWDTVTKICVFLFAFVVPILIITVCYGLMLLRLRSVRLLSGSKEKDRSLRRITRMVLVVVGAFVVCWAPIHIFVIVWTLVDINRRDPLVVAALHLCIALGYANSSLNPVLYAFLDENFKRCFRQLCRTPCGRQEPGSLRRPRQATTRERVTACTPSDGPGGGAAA
Chain of Kappa-type opioid receptor (Homo sapiens) (P41145 whole entry): as the sequence (P41145 whole entry, looked up) above

Consider `Oc1ccc2c3c1O[C@H]1c4sc5c(c4C[C@@]4(O)[C@@H](C2)N(CC2CC2)CC[C@]314)C[C@@]1(O)[C@H]2Cc3ccc(O)c4c3[C@@]1(CCN2CC1CC1)[C@H]5O4`, for which the Ki was 1.4 nM in experiment [1] and 189 nM on Mu-type opioid receptor [4]. The ED50 stood at 1.5 mg/kg with Mus musculus [2]; 5.4 mg/kg with Mus musculus [6]; 0.13 mg/kg with Mus musculus [9]; 0.91 mg/kg in the experiment on Mus musculus [17]; 11.2 mg/kg with Mus musculus [18]; 0.038 mg/kg with Mus musculus [21]. Besides, the Ratio worked out at 1.9 in experiment [3]; 3.5 in [7]; 39 in [13]; 4 in experiment [14]; 33 in [20]. The Ke in experiment [5] was 33 nM; in [8], > 556 nM; in [11], > 103 nM; in experiment [12] it was 3.1 nM; in experiment [16], 41 nM; in [19] it was 2.6 nM. Moreover, the values for the Activity in experiment [10] and in experiment [15] were -17 and -26, respectively.

For `Oc1ccc2c3c1O[C@H]1C4=C(C[C@@]5(O)[C@@H](C2)N(CC2CC2)CC[C@]315)C(c1ccccc1)C1=C(O4)[C@@H]2Oc3c(O)ccc4c3[C@@]23CCN(CC2CC2)[C@H](C4)[C@]3(O)C1`, the values for the Ke in experiment [5], in experiment [16] and in experiment [19] were 36 nM, 39 nM and 2.6 nM, respectively. Further, the values for the Activity in [10] and in [15] were -24 and 9, respectively. The Ratio in [22] came out at 3.6; in experiment [13], 39; in experiment [14], 3.8; in experiment [25] it was 11. Besides, the inhibition constant (Ki) was determined as 29 nM on Mu-type opioid receptor [23] and 10 nM in experiment [24].

For `Oc1ccc2c3c1O[C@H]1C(SSC4=CC[C@@]5(O)[C@H]6Cc7ccc(O)c8c7[C@@]5(CCN6CC5CC5)[C@H]4O8)=CC[C@@]4(O)[C@@H](C2)N(CC2CC2)CC[C@]314`, the values for the Ke in experiment [5], in experiment [16] and in experiment [19] were 13.2 nM, 2.2 nM and 3.5 nM, respectively. For the same molecule, the Ratio came out at 14.6 in experiment [7], 9.7 in [13] and 8.6 in [14]. Further, the Activity in [10] came out at 40; in experiment [15] it was 15.

Consider `Oc1ccc2c3c1O[C@H]1c4[nH]c5c(c4C[C@@]4(O)[C@@H](C2)N(CC2CC2)CC[C@]314)C[C@@]1(O)[C@H]2Cc3ccc(O)c4c3[C@@]1(CCN2CC1CC1)[C@H]5O4` [NORBINALTORPHIMINE], for which the values for the Ki (in experiment [1]; at Mu-type opioid receptor [4]) were 0.26 nM and 47 nM, respectively. In addition, the Ke in experiment [5] worked out at 10.6 nM; in experiment [11], 22 nM; in experiment [12], 0.21 nM; in experiment [16], 14 nM; in experiment [19], 0.55 nM. In addition, the Activity in experiment [10] was determined as 14; in experiment [15], 16.

Turning to `O=C1C(=Cc2ccccc2)C[C@@]2(O)[C@H]3Cc4ccc(O)c5c4[C@@]2(CCN3CC2CC2)[C@H]1O5`, the Ke in experiment [5] was found to be 2.9 nM; in [16], 8.3 nM; in experiment [19] it was 100 nM. In addition, the figures for the Ratio in experiment [7], in experiment [13] and in experiment [14] were 13.1, 2 and 35, respectively. Moreover, the Activity was -8 in experiment [10] and -35 in [15].

As to `Cn1c2c(c3c1[C@@H]1Oc4c(O)ccc5c4[C@@]14CCN(CC1CC1)[C@H](C5)[C@]4(O)C3)C[C@@]1(O)[C@H]3Cc4ccc(O)c5c4[C@@]1(CCN3CC1CC1)[C@H]2O5` [BINALTORPHIMINE], the inhibition constant Ki at Mu-type opioid receptor [23] was found to be 18 nM; in experiment [24] it was 0.41 nM. Also, the Ratio in experiment [25] is 44.
